This note sets out measurements from ChEMBL document CHEMBL4196017, “Design, synthesis and identification of silicon-containing HCV NS5A inhibitors with pan-genotype activity” (Eur J Med Chem, 2018).

pEC50: −log10 of the molar value.

One may read the pEC50 as −log10 of the EC50, conventionally taken in molar units. Read a high pEC50 as a low EC50.

For data set [1], the system named is Mus musculus. The experiment in a line: Toxicity in ICR mouse assessed as aspartate aminotransferase level in serum at 150 mg/kg, po administered via gavage once daily for 14 days (reference value: 111.44 +/- 32.76 U/L). The conditions noted are these: in vivo, 336 h. In kind it is organism-based. The essentials: (§1)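 ICR mice, 5 males + 5 females per group, dosed by gavage once daily at 150 mg/kg (20 ml/kg) or vehicle for 14 days; killed after the 14th dose; blood from abdominal aorta under ether anaesthesia for hematology and clinical chemistry; mean ± SD, n = 10.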

Data set [2] relates to Mus musculus. Put plainly: Toxicity in ICR mouse assessed as total protein level in serum at 150 mg/kg, po administered via gavage once daily for 14 days (reference value: 53.97 +/- 1.56 g/l). The conditions noted are these: in vivo, 336 h. In kind it is organism-based.
In data set [3] the test system is Mus musculus. Put plainly: Toxicity in ICR mouse assessed as blood urea nitrogen level in serum at 150 mg/kg, po administered via gavage once daily for 14 days (reference value: 10.44 +/- 1.77 mmol/L). In kind it is organism-based. Conditions: in vivo, 336 h. The essentials: as §1
The test system of data set [4] is Mus musculus. Put plainly: Toxicity in ICR mouse assessed as serum creatine kinase level at 150 mg/kg, po administered via gavage once daily for 14 days (reference value: 705.78 +/- 330.84 U/L). In kind it is organism-based. The conditions noted are these: in vivo, 336 h.
The subject of data set [5] is Mus musculus. The experiment in a line: Toxicity in ICR mouse assessed as total cholesterol level at 150 mg/kg, po administered via gavage once daily for 14 days (reference value: 0.93 +/- 0.31 mmol/L). In kind it is organism-based. Conditions: in vivo, 336 h.
Data set [6] relates to Mus musculus. Put plainly: Toxicity in ICR mouse assessed as basophil level in serum at 150 mg/kg, po administered via gavage once daily for 14 days (reference value: 0.02 +/- 0.04%). The format is organism-based. The conditions noted are these: in vivo, 336 h. An outline of the steps:
as §1

The test system of data set [7] is Mus musculus. Put plainly: Toxicity in ICR mouse assessed as body weight at 150 mg/kg, po administered via gavage once daily for 14 days (reference value: 25.8 +/- 3.5 g). The conditions noted are these: in vivo, 336 h. The format is organism-based.
For data set [8], the system named is Mus musculus. Put plainly: Toxicity in ICR mouse assessed as testis weight at 150 mg/kg, po administered via gavage once daily for 14 days (reference value: 0.881 +/- 0.037 g). In kind it is organism-based. The conditions noted are these: in vivo, 336 h.
Data set [9] has as its system Mus musculus. Put plainly: Toxicity in ICR mouse assessed as thymus weight at 150 mg/kg, po administered via gavage once daily for 14 days (reference value: 0.289 +/- 0.081 g). In kind it is organism-based. Conditions: in vivo, 336 h.
In data set [10] the test system is Mus musculus. Put plainly: Toxicity in ICR mouse assessed as triglyceride level at 150 mg/kg, po administered via gavage once daily for 14 days (reference value: 1.67 +/- 0.32 mmol/L). The format is organism-based. Conditions: in vivo, 336 h.
Data set [11] concerns Mus musculus. Put plainly: Toxicity in ICR mouse assessed as brain weight at 150 mg/kg, po administered via gavage once daily for 14 days (reference value: 1.686 +/- 0.241 g). In kind it is organism-based. Conditions: in vivo, 336 h.
Data set [12] concerns Mus musculus. Put plainly: Toxicity in ICR mouse assessed as reticulocyte level in serum at 150 mg/kg, po administered via gavage once daily for 14 days (reference value: 4.73 +/- 0.56%). In kind it is organism-based. The conditions noted are these: in vivo, 336 h. The essentials:
(§2)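 Haematology on abdominal aortic blood taken at necropsy under ether anaesthesia after 14 daily gavage doses (20 ml/kg) in ICR mice, 5 per sex per group, vehicle control. Parameters: WBC, RBC, haemoglobin, platelets, reticulocyte ratio and differential leukocyte counts; mean ± SD, n = 10.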

In data set [13] the target is T1, Nonstructural protein 5A (Hepatitis C virus) (UniProt Q5L478).
T1 sequence (whole entry): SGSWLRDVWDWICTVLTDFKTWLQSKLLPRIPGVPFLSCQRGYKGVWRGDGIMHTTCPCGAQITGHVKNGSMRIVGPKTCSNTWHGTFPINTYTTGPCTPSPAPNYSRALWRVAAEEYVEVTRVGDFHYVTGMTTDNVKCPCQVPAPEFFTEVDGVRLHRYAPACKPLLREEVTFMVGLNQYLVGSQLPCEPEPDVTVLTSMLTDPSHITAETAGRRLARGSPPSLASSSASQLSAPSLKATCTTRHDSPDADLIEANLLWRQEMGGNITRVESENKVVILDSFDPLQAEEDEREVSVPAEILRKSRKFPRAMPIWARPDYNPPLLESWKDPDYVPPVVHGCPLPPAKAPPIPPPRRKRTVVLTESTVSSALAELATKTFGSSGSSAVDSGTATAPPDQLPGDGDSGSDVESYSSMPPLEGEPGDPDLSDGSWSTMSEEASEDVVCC
Put plainly: Potency index, ratio of ombitasvir IC50 to compound IC50 for inhibition of NS5A in HCV genotype 6a infected in human HuH7 replicon cells expressing HCV genotype 1b chimeric replicon. In kind it is cell-based. The conditions noted are these: Hepatitis C virus subtype 6a.

Data set [14] relates to Mus musculus. The experiment in a line: Toxicity in ICR mouse assessed as lymphocyte level in serum at 150 mg/kg, po administered via gavage once daily for 14 days (reference value: 57.65 +/- 13.53%). In kind it is organism-based. The conditions noted are these: in vivo, 336 h. The essentials: as §2
For data set [15], the system named is Mus musculus. Put plainly: Toxicity in ICR mouse assessed as hemoglobin concentration at 150 mg/kg, po administered via gavage once daily for 14 days (reference value: 157.4 +/- 15.5 g/L). The format is organism-based. The conditions noted are these: in vivo, 336 h. The essentials:
as §2

Data set [16] relates to Mus musculus. Put plainly: Toxicity in ICR mouse assessed as RBC count at 150 mg/kg, po administered via gavage once daily for 14 days (reference value: 9.04 +/- 0.8 10^12/L). The format is organism-based. The conditions noted are these: in vivo, 336 h. An outline of the steps: as §1
For data set [17], the system named is Mus musculus. Put plainly: Toxicity in ICR mouse assessed as total bile acid level at 150 mg/kg, po administered via gavage once daily for 14 days (reference value: 5.67 +/- 2.45 umol/L). In kind it is organism-based. Conditions: in vivo, 336 h.
For data set [18], the system named is Mus musculus. Put plainly: Toxicity in ICR mouse assessed as heart weight at 150 mg/kg, po administered via gavage once daily for 14 days (reference value: 0.539 +/- 0.094 g). In kind it is organism-based. Conditions: in vivo, 336 h.
Data set [19] relates to Mus musculus. Put plainly: Toxicity in ICR mouse assessed as monocyte level in serum at 150 mg/kg, po administered via gavage once daily for 14 days (reference value: 12.93 +/- 3.61%). In kind it is organism-based. Conditions: in vivo, 336 h. An outline of the steps:
as §2

Data set [20] concerns Mus musculus. The experiment in a line: Toxicity in ICR mouse assessed as spleen weight at 150 mg/kg, po administered via gavage once daily for 14 days (reference value: 0.355 +/- 0.1 g). The format is organism-based. The conditions noted are these: in vivo, 336 h.
Data set [21] has as its system Mus musculus. The experiment in a line: Toxicity in ICR mouse assessed as WBC count at 150 mg/kg, po administered via gavage once daily for 14 days (reference value: 7.03 +/- 1.56 10^9/L). Conditions: in vivo, 336 h. The format is organism-based. An outline of the steps: as §1
The test system of data set [22] is Mus musculus. The experiment in a line: Toxicity in ICR mouse assessed as albumin level in serum at 150 mg/kg, po administered via gavage once daily for 14 days (reference value: 25.87 +/- 1.67 g/l). The format is organism-based. Conditions: in vivo, 336 h. The essentials: as §1
Data set [23] deals with Mus musculus. The experiment in a line: Toxicity in ICR mouse assessed as alanine aminotransferase level in serum at 150 mg/kg, po administered via gavage once daily for 14 days (reference value: 28.33 +/- 9.89 U/L). In kind it is organism-based. Conditions: in vivo, 336 h. The essentials: as §1
Data set [24] has as its system Mus musculus. Put plainly: Toxicity in ICR mouse assessed as total bilirubin level in serum at 150 mg/kg, po administered via gavage once daily for 14 days (reference value: 9.95 +/- 2.18 umol/L). The format is organism-based. Conditions: in vivo, 336 h.
Data set [25] deals with Mus musculus. Put plainly: Toxicity in ICR mouse assessed as alkaline phosphatase level in serum at 150 mg/kg, po administered via gavage once daily for 14 days (reference value: 114.44 +/- 21.78 U/L). The format is organism-based. Conditions: in vivo, 336 h. An outline of the steps: as §1
For data set [26], the system named is Mus musculus. The experiment in a line: Toxicity in ICR mouse assessed as serum glutamate dehydrogenase level at 150 mg/kg, po administered via gavage once daily for 14 days (reference value: 13.78 +/- 2.86 U/L). In kind it is organism-based. The conditions noted are these: in vivo, 336 h.
A further data set has as its target T2, Nonstructural protein 5A (Hepatitis C virus, UniProt Q5L478).
T2 sequence (Q5L478 whole entry): T1 sequence (whole entry)
The experiment in a line: Inhibition of NS5A in HCV genotype 6a. Further details: species or system Hepatitis C virus subtype 6a.

On to `CC[Si](CC)(CC)c1ccc(N2[C@H](c3ccc(NC(=O)[C@@H]4CCCN4C(=O)[C@@H](NC(=O)OC)C(C)C)cc3)CC[C@H]2c2ccc(NC(=O)[C@@H]3CCCN3C(=O)[C@@H](NC(=O)OC)C(C)C)cc2)cc1`, for which the Activity with Mus musculus [1] is 110.6 U/L; in the data set on Mus musculus [2] it was 52.31 g/L; with Mus musculus [3] it was 10.16 mmol/L; in the data set on Mus musculus [4], 953.3 U/L; in the data set on Mus musculus [5] it was 0.85 mmol/L; in the data set with Mus musculus [6], 0.02%. Moreover, the Activity in the data set with Mus musculus [7] was 24 g; with Mus musculus [8] it was 0.789 g; in the data set on Mus musculus [9], 0.24 g; with Mus musculus [10], 1.53 mmol/L; in the data set on Mus musculus [11], 1.807 g; with Mus musculus [12] it was 3.88%. In addition, the Activity in the data set with Mus musculus [14] is 52.54%; with Mus musculus [15] it was 154.6 g/L; in the data set with Mus musculus [16], 9 ×10¹² /L; with Mus musculus [17], 10.5 µmol/L; with Mus musculus [18], 0.567 g; with Mus musculus [19], 12.44%. For the same compound, the Activity amounted to 0.345 g with Mus musculus [20]; 6.2 ×10⁹ /L in the data set on Mus musculus [21]; 25.38 g/L in the data set with Mus musculus [22]; 25.3 U/L with Mus musculus [23]; 11.24 µmol/L in the data set on Mus musculus [24]; 105.7 U/L with Mus musculus [25]. Also, the Activity in the data set with Mus musculus [26] was 15.1 U/L. For the same compound, the Ratio IC50 in data set [13] is 7.6.
`COC(=O)N[C@H](C(=O)N1CCC[C@H]1C(=O)Nc1ccc([C@@H]2CC[C@@H](c3ccc(NC(=O)[C@@H]4CCCN4C(=O)[C@@H](NC(=O)OC)C(C)C)cc3)N2c2ccc(C(C)(C)C)cc2)cc1)C(C)C` [OMBITASVIR]: the pEC50 at Nonstructural protein 5A was 10.26.
